# ChEMBL document CHEMBL4823270, “A first-in-class anticancer dual HDAC2/FAK inhibitors bearing hydroxamates/benzamides capped by pyridinyl-1,2,4-triazoles” (Eur J Med Chem, 2021)
# pIC50: −log10 of the molar value. Activity calls are given as the source filed them. The rule behind the calls is not given here.
# What was measured:
# HT-29 = assay: Growth inhibition of human HT-29 cells at 10 uM incubated for 24 hrs by MTT assay relative to control; format: functional; conditions: read-out: GI
# Outline: (§1)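 Cells seeded at 1 × 10^4 per well, cultured overnight, then exposed to 10 μM compound or DMSO (negative control) for 24 h. After a PBS wash, MTT (2 mg/ml) was added for 4 h at 37°C and formazan dissolved in DMSO. OD read at 570 nm. Growth inhibition = 1 − (OD treated/OD control); at least three independent experiments.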
# Histone deacetylase 8 = target: T1, Histone deacetylase 8 (Homo sapiens, UniProt Q9BY41); assay: Inhibition of human full-length recombinant C-terminal His-tagged HDAC8 expressed in baculovirus infected Sf9 insect cells preincubated for 5 mins followed by HDAC substrate addition and further incubated for 45 mins by fluorescence microplate reader assay
# T1 sequence (Q9BY41 whole entry): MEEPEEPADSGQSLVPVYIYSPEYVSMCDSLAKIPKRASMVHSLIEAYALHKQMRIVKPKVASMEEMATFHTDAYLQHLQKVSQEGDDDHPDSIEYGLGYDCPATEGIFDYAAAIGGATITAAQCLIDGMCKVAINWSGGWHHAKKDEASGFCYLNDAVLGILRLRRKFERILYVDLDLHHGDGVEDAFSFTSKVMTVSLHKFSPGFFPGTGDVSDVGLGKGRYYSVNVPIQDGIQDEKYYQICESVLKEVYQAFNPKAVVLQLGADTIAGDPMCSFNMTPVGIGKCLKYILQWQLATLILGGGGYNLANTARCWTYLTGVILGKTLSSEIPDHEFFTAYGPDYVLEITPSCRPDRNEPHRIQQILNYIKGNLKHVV
# Histone deacetylase 3 = Histone deacetylase 3 (Homo sapiens, UniProt O15379); assay: Inhibition of human full-length recombinant HDAC3 preincubated for 5 mins followed by HDAC substrate addition and further incubated for 45 mins by fluorescence microplate reader assay
# Histone deacetylase 3, sequence (O15379 whole entry): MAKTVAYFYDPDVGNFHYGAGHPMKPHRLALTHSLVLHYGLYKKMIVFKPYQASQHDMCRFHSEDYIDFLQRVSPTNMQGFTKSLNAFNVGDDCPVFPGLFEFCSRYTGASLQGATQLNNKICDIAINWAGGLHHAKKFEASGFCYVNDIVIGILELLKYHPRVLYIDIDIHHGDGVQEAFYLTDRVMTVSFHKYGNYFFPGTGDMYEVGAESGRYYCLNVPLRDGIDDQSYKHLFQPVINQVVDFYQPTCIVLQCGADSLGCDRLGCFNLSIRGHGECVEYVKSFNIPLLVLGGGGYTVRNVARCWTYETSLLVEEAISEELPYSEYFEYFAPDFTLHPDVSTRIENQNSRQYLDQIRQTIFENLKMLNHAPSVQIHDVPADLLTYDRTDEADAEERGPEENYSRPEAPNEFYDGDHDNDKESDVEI
# [1] = target: T2, Protein deacetylase HDAC6 (Homo sapiens, UniProt Q9UBN7); assay: Inhibition of human full-length recombinant HDAC6 preincubated for 5 mins followed by HDAC substrate addition and further incubated for 45 mins by fluorescence microplate reader assay
# T2 sequence (Q9UBN7 whole entry): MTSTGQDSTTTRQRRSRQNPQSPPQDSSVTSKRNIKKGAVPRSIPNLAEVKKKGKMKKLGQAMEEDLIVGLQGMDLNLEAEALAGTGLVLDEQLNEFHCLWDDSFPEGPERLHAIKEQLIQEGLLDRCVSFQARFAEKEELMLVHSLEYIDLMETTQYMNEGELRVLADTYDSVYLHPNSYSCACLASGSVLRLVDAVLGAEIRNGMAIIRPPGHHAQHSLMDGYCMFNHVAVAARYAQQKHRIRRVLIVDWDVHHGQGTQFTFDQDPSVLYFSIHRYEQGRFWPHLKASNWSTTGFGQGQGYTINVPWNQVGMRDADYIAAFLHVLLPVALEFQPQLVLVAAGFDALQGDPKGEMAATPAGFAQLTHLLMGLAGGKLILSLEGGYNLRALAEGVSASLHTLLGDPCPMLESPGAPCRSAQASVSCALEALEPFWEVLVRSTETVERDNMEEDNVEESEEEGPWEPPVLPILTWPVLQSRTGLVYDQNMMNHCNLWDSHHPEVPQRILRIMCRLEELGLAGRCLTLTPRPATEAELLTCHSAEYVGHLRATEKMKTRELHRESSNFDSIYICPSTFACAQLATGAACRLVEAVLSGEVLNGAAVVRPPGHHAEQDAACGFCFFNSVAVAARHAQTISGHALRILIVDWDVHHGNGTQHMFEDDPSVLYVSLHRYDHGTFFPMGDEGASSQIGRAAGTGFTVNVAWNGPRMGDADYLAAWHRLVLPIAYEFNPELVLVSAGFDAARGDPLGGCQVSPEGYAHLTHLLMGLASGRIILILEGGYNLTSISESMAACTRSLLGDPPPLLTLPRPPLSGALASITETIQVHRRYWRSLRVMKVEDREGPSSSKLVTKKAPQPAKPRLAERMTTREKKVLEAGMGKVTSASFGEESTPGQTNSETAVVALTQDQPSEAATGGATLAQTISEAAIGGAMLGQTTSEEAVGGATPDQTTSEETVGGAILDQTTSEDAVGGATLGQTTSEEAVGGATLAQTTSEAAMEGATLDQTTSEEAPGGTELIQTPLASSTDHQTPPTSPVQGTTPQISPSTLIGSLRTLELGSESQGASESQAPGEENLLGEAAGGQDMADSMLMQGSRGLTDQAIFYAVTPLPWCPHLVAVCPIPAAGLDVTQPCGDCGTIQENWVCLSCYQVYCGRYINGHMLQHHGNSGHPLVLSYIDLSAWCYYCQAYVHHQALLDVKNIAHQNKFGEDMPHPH
# Focal adhesion kinase 1 [2] = target: T3, Focal adhesion kinase 1 (Homo sapiens, UniProt Q05397); assay: Inhibition of FAK (unknown origin) by FRET-based Z'-Lyte assay
# Outline: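 Recombinant FAK kinase activity measured with the FRET-based Z'-LYTE format; the same platform was used for a kinase panel (FAK, FLT, FRK, IGF-1R, BTK). IC50 values determined.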
# Target sequence in this assay (Q05397 whole entry): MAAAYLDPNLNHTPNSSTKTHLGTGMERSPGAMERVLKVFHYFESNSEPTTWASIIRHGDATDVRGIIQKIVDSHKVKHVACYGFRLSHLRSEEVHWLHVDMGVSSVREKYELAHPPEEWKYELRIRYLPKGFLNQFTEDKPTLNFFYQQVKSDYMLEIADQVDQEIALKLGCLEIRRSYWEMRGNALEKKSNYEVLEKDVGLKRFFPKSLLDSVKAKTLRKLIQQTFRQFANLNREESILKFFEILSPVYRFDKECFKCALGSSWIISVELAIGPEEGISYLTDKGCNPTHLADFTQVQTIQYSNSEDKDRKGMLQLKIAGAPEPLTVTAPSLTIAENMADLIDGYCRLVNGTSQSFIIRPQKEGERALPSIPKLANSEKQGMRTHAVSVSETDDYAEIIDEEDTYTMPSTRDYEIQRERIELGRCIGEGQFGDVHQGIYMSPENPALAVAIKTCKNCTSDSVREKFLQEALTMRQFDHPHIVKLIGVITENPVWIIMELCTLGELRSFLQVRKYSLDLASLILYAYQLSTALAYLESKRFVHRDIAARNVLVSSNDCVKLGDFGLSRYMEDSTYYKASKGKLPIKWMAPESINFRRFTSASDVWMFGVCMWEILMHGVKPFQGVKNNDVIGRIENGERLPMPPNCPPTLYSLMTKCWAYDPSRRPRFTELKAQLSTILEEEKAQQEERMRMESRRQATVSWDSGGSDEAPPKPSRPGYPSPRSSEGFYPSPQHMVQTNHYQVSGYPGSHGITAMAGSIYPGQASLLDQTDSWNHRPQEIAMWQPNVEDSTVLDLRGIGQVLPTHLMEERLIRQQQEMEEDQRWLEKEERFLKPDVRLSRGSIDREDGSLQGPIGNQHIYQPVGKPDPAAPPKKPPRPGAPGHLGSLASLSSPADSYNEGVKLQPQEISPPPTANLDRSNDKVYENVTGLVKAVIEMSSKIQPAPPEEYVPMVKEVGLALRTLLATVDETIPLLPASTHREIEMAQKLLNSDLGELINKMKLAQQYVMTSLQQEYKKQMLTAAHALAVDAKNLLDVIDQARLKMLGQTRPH
# HCT-116 = assay: Growth inhibition of human HCT-116 cells at 10 uM incubated for 24 hrs by MTT assay relative to control; format: functional; conditions: read-out: GI; outline: as §1
# K562 = assay: Growth inhibition of human K562 cells at 10 uM incubated for 24 hrs by MTT assay relative to control; format: functional; conditions: read-out: GI; outline: as §1
# Histone deacetylase 2 [3] = target: T4, Histone deacetylase 2 (Homo sapiens, UniProt Q92769); assay: Inhibition of human full-length recombinant HDAC2 preincubated for 5 mins followed by HDAC substrate addition and further incubated for 45 mins by fluorescence microplate reader assay
# T4 sequence (Q92769 whole entry): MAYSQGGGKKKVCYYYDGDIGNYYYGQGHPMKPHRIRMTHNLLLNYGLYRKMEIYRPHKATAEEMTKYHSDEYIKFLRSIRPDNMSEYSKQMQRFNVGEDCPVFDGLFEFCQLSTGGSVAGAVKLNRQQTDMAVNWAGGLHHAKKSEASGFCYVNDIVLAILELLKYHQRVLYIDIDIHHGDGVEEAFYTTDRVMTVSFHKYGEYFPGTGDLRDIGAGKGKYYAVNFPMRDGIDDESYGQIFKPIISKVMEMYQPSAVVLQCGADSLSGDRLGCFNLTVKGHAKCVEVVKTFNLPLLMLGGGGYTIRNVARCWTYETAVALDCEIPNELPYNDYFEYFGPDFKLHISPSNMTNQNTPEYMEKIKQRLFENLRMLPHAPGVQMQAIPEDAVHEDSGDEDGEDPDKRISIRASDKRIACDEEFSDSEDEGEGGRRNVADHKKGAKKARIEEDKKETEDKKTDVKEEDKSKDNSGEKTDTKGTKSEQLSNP
# A498 [4] = assay: Antiproliferative activity against human A498 cells assessed as cell growth inhibition incubated for 24 hrs by MTT assay; format: functional, cell-based; conditions: A498, 24 h
# CAKI-1 [5] = assay: Antiproliferative activity against human CAKI-1 cells assessed as cell growth inhibition incubated for 24 hrs by MTT assay; format: functional, cell-based; conditions: CAKI-1, 24 h
# A498 [6] = assay: Growth inhibition of human A498 cells at 10 uM incubated for 24 hrs by MTT assay relative to control; format: functional; conditions: read-out: GI; outline: as §1
# Histone deacetylase 1 = Histone deacetylase 1 (Homo sapiens, UniProt Q13547); assay: Inhibition of human full-length recombinant HDAC1 preincubated for 5 mins followed by HDAC substrate addition and further incubated for 45 mins by fluorescence microplate reader assay
# Histone deacetylase 1, sequence (Q13547 whole entry): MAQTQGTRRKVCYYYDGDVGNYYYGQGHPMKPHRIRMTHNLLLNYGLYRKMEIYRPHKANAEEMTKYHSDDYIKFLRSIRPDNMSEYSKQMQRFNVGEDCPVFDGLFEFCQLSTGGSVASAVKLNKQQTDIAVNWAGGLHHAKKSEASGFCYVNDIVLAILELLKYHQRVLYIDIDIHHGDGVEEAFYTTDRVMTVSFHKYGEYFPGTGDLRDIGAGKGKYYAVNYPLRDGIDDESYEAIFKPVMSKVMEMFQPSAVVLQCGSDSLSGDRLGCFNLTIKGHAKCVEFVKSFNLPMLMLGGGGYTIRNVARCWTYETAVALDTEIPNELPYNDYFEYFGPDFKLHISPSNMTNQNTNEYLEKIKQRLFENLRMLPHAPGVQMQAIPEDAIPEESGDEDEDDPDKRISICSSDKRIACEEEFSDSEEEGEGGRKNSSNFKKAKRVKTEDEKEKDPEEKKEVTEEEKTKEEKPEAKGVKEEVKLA
# CAKI-1 [7] = assay: Growth inhibition of human CAKI-1 cells at 10 uM incubated for 24 hrs by MTT assay relative to control; format: functional; conditions: read-out: GI; outline: as §1
# KG-1 = assay: Growth inhibition of human KG-1 cells at 10 uM incubated for 24 hrs by MTT assay relative to control; format: functional; conditions: KG-1, 24 h; outline: as §1
# Focal adhesion kinase 1 [8] = target: T3, Focal adhesion kinase 1; assay: Inhibition of FAK in human CAKI-1 cells assessed as reduction in FAK phosphorylation by Western blot analysis; format: cell-based
# Outline: (§2)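 40 μg protein (Bradford) resolved by SDS-PAGE, transferred to PVDF, blocked 1 h in milk or BSA. Primary antibody overnight, HRP secondary 1 h, ECL detection; β-actin as loading control.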
# Target sequence in this assay (Q05397 2-1052 limits assumed): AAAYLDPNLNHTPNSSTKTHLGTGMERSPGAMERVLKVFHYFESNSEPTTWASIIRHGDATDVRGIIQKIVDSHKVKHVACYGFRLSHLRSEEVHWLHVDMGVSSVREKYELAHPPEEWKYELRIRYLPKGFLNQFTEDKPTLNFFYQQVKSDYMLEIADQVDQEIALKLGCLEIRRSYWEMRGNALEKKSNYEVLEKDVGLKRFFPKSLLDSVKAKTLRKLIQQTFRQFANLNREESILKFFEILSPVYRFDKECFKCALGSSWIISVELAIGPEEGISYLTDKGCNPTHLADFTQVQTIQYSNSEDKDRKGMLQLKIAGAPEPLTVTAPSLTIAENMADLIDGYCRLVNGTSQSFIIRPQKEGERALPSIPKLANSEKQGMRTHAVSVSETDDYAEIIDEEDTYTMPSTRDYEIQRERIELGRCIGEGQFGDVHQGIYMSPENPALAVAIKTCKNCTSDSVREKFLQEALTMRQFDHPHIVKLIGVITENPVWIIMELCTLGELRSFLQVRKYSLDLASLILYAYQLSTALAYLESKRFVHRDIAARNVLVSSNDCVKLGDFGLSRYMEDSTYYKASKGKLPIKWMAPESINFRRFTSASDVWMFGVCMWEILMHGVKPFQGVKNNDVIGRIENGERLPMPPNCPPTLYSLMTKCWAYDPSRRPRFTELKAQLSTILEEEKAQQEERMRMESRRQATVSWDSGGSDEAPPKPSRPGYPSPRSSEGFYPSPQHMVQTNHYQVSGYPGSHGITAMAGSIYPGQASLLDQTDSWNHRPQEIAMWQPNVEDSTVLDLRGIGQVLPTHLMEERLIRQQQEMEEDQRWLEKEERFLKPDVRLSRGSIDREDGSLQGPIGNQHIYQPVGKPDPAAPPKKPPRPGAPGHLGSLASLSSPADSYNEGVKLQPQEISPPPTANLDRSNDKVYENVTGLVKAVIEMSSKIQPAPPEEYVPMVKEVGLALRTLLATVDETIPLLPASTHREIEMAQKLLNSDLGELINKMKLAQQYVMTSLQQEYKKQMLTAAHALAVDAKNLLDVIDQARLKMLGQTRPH
# Histone deacetylase 2 [9] = target: T4, Histone deacetylase 2; assay: Inhibition of HDAC2 in human CAKI-1 cells assessed as reduction in HDAC2 expression by Western blot analysis; format: cell-based; outline: as §2
# Histone deacetylase 2 [10] = target: T4, Histone deacetylase 2; assay: Inhibition of HDAC2 in human A498 cells assessed as reduction in HDAC2 expression by Western blot analysis; format: cell-based; outline: as §2
# Focal adhesion kinase 1 [11] = target: T3, Focal adhesion kinase 1; assay: Inhibition of FAK in human A498 cells assessed as reduction in FAK phosphorylation by Western blot analysis; format: cell-based; outline: as §2
# Target sequence in this assay (Q05397 2-1052 limits assumed): as above
Structure (SMILES),inhibition of growth at 10 µM (HT-29) [%],pIC50 (Histone deacetylase 8),pIC50 (Histone deacetylase 3),pIC50 [1],pIC50 (Focal adhesion kinase 1 [2]),inhibition of growth at 10 µM (HCT-116) [%],inhibition of growth at 10 µM (K562) [%],pIC50 (Histone deacetylase 2 [3]),pIC50 (A498 [4]),pIC50 (CAKI-1 [5]),inhibition of growth at 10 µM (A498 [6]) [%],pIC50 (Histone deacetylase 1),inhibition of growth at 10 µM (CAKI-1 [7]) [%],inhibition in vitro at 10 µM (KG-1) [%],inhibition (Focal adhesion kinase 1 [8]),inhibition (Histone deacetylase 2 [9]),inhibition (Histone deacetylase 2 [10]),inhibition (Focal adhesion kinase 1 [11])
Nc1ccccc1NC(=O)c1ccc(CSc2nnc(-c3ccncc3)n2-c2ccccc2)cc1,37.9,5.27,3.95,5.02,7.02,45.4,19.6,5.08,5.21,5.08,72.5,4.66,66.9,47.3,,,,
C=CCn1c(SCCCCCC(=O)O)nnc1-c1ccncc1,21.2,< 3.52,3.61,< 3.52,6.91,16.2,2.95,4.99,4.07,3.78,11.4,4.01,3.25,15.4,,,,
Cn1c(SCc2ccc(C(=O)Nc3ccccc3N)cc2)nnc1-c1ccncc1,47.9,5.11,4.15,4.96,7.27,18,54.1,4.89,5.03,5.16,55.6,5.12,75.2,24.1,,,,
O=C(O)CCCCCSc1nnc(-c2ccncc2)n1-c1ccccc1,80.5,4.96,4.68,4.96,7.44,78.5,72.7,6.19,5.63,5.72,89.3,5.05,94.8,67.2,,,,
Cn1c(SCCCCCC(=O)O)nnc1-c1ccncc1,34.2,4.92,4.07,4.11,7.30,20.1,18.2,5.13,4.91,4.78,45.3,5.05,34.7,55.9,,,,
C=CCn1c(SCCCCCC(=O)Nc2ccccc2N)nnc1-c1ccncc1,95.5,5.23,4.96,5.01,7.84,90.5,86.4,5.85,5.92,5.87,97.7,4.51,95.4,94.2,Active,Active,Active,Active
CCn1c(SCCCCCC(=O)NO)nnc1-c1ccncc1,9.15,< 3.52,< 3.52,3.57,6.91,21.4,4.09,4.54,3.83,3.95,5.26,4.12,2.06,17.3,,,,
